“Also recorded” adds a separate entry of the source.
Key:
Format in all cases: in vivo, human
[1] = Preliminary two-compartment population pharmacokinetic model on SAD and MAD data
How it was run: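 A two-compartment model with first-order absorption, inter-compartmental transfer and elimination was fitted to plasma concentrations. Data were fasted single-dose and multiple-dose only; fed and pre-dosing data were excluded and MAD outliers kept. Parameters were ka, V1/F, V2/F, CL/F and Q/F, with k10, k12 and k21 derived from clearance/volume. Values below LLOQ (0.1 μg/ml) were left-censored. No covariate testing.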

[2] = SAD study: safety and tolerability
How it was run: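 Healthy males aged 18–55 took oral tablets. Treatment-emergent AEs were recorded by clinical evaluation. Vital signs (blood pressure, pulse), 12-lead and Holter ECG, physical examination, and urine and plasma laboratory tests were also assessed. AEs of special interest were hematuria and retroperitoneal colicky pain with suspected or confirmed nephrolithiasis. Subjects were hospitalized around dosing.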

[3] = SAD study: single ascending oral dose pharmacokinetics; conditions: for CL/F: geometric mean (geometric %CV)
How it was run: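 Healthy males (n = 6 per group) took oral tablets either fasted (10 h overnight fast, continued 4 h) or 30 min after starting a standardized breakfast. Periods were separated by at least 14 days of washout. Plasma was sampled pre-dose to 168 h; urine was collected 24 h pre-dose and 24 h post-dose. LC-MS/MS used ESI−, LLOQ 0.1 μg/ml. CL/F = dose/AUC0–∞; Vz/F = CL/F/λz; values are geometric means.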

[4] = base model, inter-individual variability
[5] = single oral 10 mg, fed vs fasted

**Q.** What does the source list for COc1cccc(-c2ccc(NC(=O)C3=C(C(=O)O)CCC3)c(F)c2)c1 [IMU-838, vidofludimus calcium]?
**A.** Correlation coefficient IIV CL/F and IIV V1/F ([1]; base model): 0.387; Exponential residual error ([1]; base model): 41.6 %CV; V1/F (volume in central compartment), population estimate ([1]; base model): 2.98 L; V2/F (volume in peripheral compartment), population estimate ([1]; base model): 6.31 L; ka (absorption rate), population estimate ([1]; base model): 0.15 h⁻¹; CL/F (apparent total clearance), population estimate ([1]; base model, fasted SAD and MAD data without pre-dosing): 4.47 mL/min; k12 (inter-compartmental rate constant) ([1]; base model, derived, Eq. 2): 0.124 h⁻¹; k21 (inter-compartmental rate constant) ([1]; base model, derived, Eq. 3): 0.0584 h⁻¹; IIV on CL/F [1, 4]: 20.8 %CV; IIV on V1/F [1, 4]: 49.4 %CV; half-life ([1]; human, plasma, oral): 2.76 h; half-life ([1]; male, human, plasma, oral): 33.1 h; k el ([1]; male, human, plasma, oral): 2.5e-05 s⁻¹; TEAE Flatulence: subjects having the event ([2]; 10 mg fasted, n = 6): 1 (16.7) N (%); TEAE Headache: subjects having the event ([2]; 10 mg fasted, n = 6): 1 (16.7) N (%); TEAE Micturition urgency: number of events ([2]; 10 mg fasted, n = 6): 1; TEAE Micturition urgency: subjects having the event ([2]; 10 mg fasted, n = 6): 1 (16.7) N (%); TEAE Viral upper respiratory tract infection: number of events ([2]; 10 mg fasted, n = 6): 2; TEAE Viral upper respiratory tract infection: subjects having the event ([2]; 10 mg fasted, n = 6): 2 (33.3) N (%); TEAEs Total: number of events ([2]; 10 mg fasted, n = 6): 5; TEAEs Total: subjects having the event ([2]; 10 mg fasted, n = 6): 3 (50.0) N (%); TEAE Epistaxis: subjects having the event ([2]; 10 mg fed, n = 6): 1 (16.7) N (%); TEAEs Total: number of events ([2]; 10 mg fed, n = 6): 1; TEAEs Total: subjects having the event ([2]; 10 mg fed, n = 6): 1 (16.7) N (%); TEAE Headache: subjects having the event ([2]; 20 mg fasted, n = 6): 1 (16.7) N (%); TEAEs Total: number of events ([2]; 20 mg fasted, n = 6): 1; TEAEs Total: subjects having the event ([2]; 20 mg fasted, n = 6): 1 (16.7) N (%); TEAE Opiates positive: number of events ([2]; 30 mg fasted, n = 6): 1; TEAE Opiates positive: subjects having the event ([2]; 30 mg fasted, n = 6): 1 (16.7) N (%); TEAEs Total: number of events ([2]; 30 mg fasted, n = 6): 1; TEAEs Total: subjects having the event ([2]; 30 mg fasted, n = 6): 1 (16.7) N (%); TEAE Rhinitis: subjects having the event ([2]; 40 mg fasted, n = 5): 1 (20.0) N (%); TEAEs Total: number of events ([2]; 40 mg fasted, n = 5): 1; TEAEs Total: subjects having the event ([2]; 40 mg fasted, n = 5): 1 (20.0) N (%); AEs of special interest (hematuria, retroperitoneal colicky pain) ([2]; all single doses): no AEs of special interest were observed; total number of TEAEs ([2]; all single doses, 12 subjects): nine; tolerability ([2]; single oral doses 10–40 mg): well tolerated; accumulation ratio regarding exposure expected following multiple daily dosing ([3]; based on single-dose pharmacokinetics): ~2; urine samples with concentration below the LLOQ ([3]; single oral 10 mg): all samples; effect of food on pharmacokinetics ([3]; single oral 10 mg, fasted vs fed): Food did not impact the pharmacokinetics; also recorded: no detrimental effect of food intake; CL/F ([3]; single oral 10 mg, fasted, n = 6): 4.064 (15.9) ml/min; blood exposure higher after fed administration compared with fasted [3, 5]: about 32%; geometric mean Cmax higher after fed compared with fasted [3, 5]: about 23%; CL/F ([3]; single oral 10 mg, fed, n = 6): 3.090 (25.5) ml/min; urine samples with concentration below the LLOQ ([3]; single oral 20 mg): four of six samples; CL/F ([3]; single oral 20 mg, fasted, n = 6): 4.218 (17.2) ml/min; CL/F ([3]; single oral 30 mg, fasted, n = 6): 3.633 (29.3) ml/min; CL/F ([3]; single oral 40 mg, fasted, n = 5): 3.480 (21) ml/min; dose dependence of plasma pharmacokinetics ([3]; single oral 10 to 40 mg, fasted): dose-linear; fraction of administered dose excreted in urine during single 24 h period ([3]; single oral 30 and 40 mg): more than 1%
